Where “and” joins values, the source holds several entries; their conditions need not be identical. Equal entries are not always repeated. Entries after “also recorded” stand apart in the source; their conditions may differ.
Legend:
[1] = target: rat mGluR1 (Rattus norvegicus, UniProt P23385); assay: calcium fluorescence counterscreen in rat mGluR1/BHK cells; assay type: cell-based
Outline: (§1)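 Calcium mobilization in rat receptor lines: mGluR1/BHK plated at 20,000 cells/well, mGluR5/HEK at 15,000 cells/well, in DMEM with 10% dialyzed FBS and 20 mM HEPES. […] Test compound run as a 10-point curve from 30 µM final, 1:3 dilutions. Maximum fluorescence of the EC20 and EC80 peaks is expressed versus control.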

[2] = tested on: rat mGluR5; assay: calcium fluorescence counterscreen in rat mGluR5/HEK cells; assay type: cell-based
Outline: as §1

[3] = target: human mGluR4 (Homo sapiens, UniProt Q14833); assay type: cell-based
Chain of human mGluR4 (Q14833 33-912): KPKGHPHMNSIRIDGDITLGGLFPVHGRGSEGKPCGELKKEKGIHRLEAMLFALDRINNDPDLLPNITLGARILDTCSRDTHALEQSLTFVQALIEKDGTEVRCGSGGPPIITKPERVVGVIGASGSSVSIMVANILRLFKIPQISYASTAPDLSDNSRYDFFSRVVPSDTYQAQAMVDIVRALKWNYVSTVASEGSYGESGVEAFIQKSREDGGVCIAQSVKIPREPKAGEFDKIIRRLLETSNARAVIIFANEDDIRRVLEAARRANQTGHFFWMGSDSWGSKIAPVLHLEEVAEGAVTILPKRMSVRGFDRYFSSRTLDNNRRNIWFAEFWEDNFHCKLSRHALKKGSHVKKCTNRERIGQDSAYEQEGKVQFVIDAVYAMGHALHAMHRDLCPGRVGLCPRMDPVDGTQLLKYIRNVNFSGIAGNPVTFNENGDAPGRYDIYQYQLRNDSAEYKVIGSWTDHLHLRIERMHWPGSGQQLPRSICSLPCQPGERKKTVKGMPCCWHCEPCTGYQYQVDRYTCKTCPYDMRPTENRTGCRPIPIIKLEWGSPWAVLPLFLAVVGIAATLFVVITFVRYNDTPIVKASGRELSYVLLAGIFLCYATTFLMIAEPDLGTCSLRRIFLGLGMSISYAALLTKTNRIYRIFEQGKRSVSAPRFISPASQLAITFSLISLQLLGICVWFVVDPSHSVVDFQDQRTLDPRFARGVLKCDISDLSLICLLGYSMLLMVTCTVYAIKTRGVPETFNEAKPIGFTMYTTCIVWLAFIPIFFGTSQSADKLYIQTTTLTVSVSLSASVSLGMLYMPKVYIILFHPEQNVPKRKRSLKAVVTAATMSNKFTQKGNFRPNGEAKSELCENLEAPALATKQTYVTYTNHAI

[4] = stability in fortified liver microsome preparations; assay type: in vitro ADME; settings: after 90 minutes, fortified liver microsomes
[5] = cited from earlier work

Chain of rat mGluR1 (P23385 19-1199): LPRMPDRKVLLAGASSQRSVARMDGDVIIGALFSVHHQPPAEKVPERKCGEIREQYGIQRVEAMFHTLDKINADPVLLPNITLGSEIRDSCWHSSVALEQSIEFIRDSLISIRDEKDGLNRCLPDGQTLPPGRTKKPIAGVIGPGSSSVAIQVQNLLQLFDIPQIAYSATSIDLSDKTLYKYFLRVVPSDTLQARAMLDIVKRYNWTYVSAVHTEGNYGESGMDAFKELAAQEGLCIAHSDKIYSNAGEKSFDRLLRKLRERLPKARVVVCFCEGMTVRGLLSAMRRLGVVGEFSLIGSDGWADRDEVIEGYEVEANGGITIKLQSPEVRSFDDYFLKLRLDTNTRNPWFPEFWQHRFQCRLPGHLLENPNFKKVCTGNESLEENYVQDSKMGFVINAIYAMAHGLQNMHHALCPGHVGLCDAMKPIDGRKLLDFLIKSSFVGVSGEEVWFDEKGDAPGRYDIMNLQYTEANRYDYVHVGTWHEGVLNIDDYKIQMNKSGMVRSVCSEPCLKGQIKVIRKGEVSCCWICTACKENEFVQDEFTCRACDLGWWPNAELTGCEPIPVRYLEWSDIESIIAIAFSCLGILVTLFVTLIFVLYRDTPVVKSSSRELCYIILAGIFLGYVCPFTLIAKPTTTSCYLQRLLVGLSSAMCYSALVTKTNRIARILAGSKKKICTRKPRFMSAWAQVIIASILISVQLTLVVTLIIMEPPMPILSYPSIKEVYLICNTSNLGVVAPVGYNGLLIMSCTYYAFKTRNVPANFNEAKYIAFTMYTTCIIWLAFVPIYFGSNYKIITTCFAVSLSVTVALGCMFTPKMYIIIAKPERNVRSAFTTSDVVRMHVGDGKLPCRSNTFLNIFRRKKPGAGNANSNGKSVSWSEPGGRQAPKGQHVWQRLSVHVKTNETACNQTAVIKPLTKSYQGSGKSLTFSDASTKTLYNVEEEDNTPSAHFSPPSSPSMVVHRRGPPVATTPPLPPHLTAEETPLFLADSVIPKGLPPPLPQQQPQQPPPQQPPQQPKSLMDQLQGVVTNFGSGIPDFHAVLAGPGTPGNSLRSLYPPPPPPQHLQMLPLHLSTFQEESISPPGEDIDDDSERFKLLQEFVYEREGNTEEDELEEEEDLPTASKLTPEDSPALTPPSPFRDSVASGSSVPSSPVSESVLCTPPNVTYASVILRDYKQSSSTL

mode of action at mGluR1 [1]	EC50 [3] [µM]	Fold shift (leftward shift of the glutamate response curve) ([3]; compound at 30 µM, HTS stock of 7)	potentiation of an EC20 of glutamate in the HTS campaign ([3]; mGluR4/Gqi5 CHO cells, HTS)	effect on mGluR4 in the absence of glutamate ([3]; no glutamate)	parent compound remaining [4] [%]	SMILES	selectivity versus mGluR5 [2]	effect on the glutamate max (maximal response) ([3]; compound at 30 µM)	CNS penetration [5]	brain penetration [5]
full antagonist	~5	27.2(±8.5) fold and 27.2 fold	Concentration-dependent potentiation	does not activate mGluR4	9	Cc1ccc(-n2ncc3c(N4CCCC(C)C4)ncnc32)c(C)c1 (centres unmarked) [Compound 7, 1-(2,4-dimethylphenyl)-4-(3-methylpiperidin-1-yl)-1H-pyrazolo[3,4-d]pyrimidine]	selective versus mGluR5	no increase in the glutamate max	–	–
–	–	–	–	–	–	N[C@@H](CCP(=O)(O)O)C(=O)O [L-AP4, L-(+)-2-amino-4-phosphonobutryic acid]	–	–	limited CNS penetration	–
–	–	–	–	–	–	O=C(Nc1ccccc1)[C@]12C[C@H]1/C(=N\O)c1ccccc1O2 [(−)-PHCCC, reference compound]	–	elevation in the glutamate max; also recorded: increases maximal response	–	limited brain penetration

Source: paper PMC3182458 (Bioorganic & medicinal chemistry letters, 2008)
